Published values from different studies.
Protocols differ between the studies behind these lines. ≈ marks a conversion by molar mass, not a printed value.

| SMILES | target or system | test | system | setting | quantity | result |
| --- | --- | --- | --- | --- | --- | --- |
| CCS(=O)(=O)Oc1ccc(C=NNC(=O)CSc2nc3ccc(Cl)cc3c(=O)n2-c2ccccc2)cc1 | Bacillus cereus | microbial growth, well diffusion | – | 20 µg/mL | inhibition zone | 2 mm |
| O=C(O)c1ccc(NCc2cccc(O)c2O)cc1 | NCI-H69 | cell growth or viability, resazurin | – | 72 h | IC50 | 32.2 µM |
| N=c1sc(C(=O)c2ccc(Nc3cnccn3)cc2)nn1-c1ccc([N+](=O)[O-])cc1 | Salmonella enterica | microbial growth, broth dilution | ATCC13076 TYPHIMURIUM | – | MIC | 6.25 mg/L (≈ 14.9 µM) |
| Nc1ccc(S(=O)(=O)Nc2ncccn2)cc1 | Bacillus cereus | microbial growth, well diffusion | – | 20 µg/mL | inhibition zone | 3 mm |
| CN(C)CCNC(=O)c1ccc(-c2nc3ccc4[nH]ncc4c3c3c2CCCC3)cc1 | BJ | cell growth or viability | – | 72 h | GI50 | > 10 µM |
| CC(=O)C1=NN(c2ccc([N+](=O)[O-])cc2)C(=C(C#N)C(=O)c2ccc(Nc3cnccn3)cc2)S1 | Salmonella enterica | microbial growth, broth dilution | ATCC13076 TYPHIMURIUM | – | MIC | 12.5 mg/L (≈ 25.7 µM) |
| CS(=O)(=O)Oc1ccc(C=NNC(=O)CSc2nc3ccc(Cl)cc3c(=O)n2-c2ccccc2)cc1 | Salmonella enterica | microbial growth, well diffusion | TYPHIMURIUM | 20 µg/mL | inhibition zone | 2 mm |
| Cc1nc(Nc2ncc(C(=O)Nc3c(C)cccc3Cl)s2)cc(N2CC[C@H](O)C2)n1 | JVM-2 | cell growth or viability, ATP luminescence | – | 10 µM, 72 h | inhibition | 61% |
| Cc1n[nH]c2ccc3nc(-c4ccc(C(=O)NCCN(C)C)cc4)c4c(c3c12)CCCCC4 | BJ | cell growth or viability | – | 72 h | GI50 | > 10 µM |
| O=C(O)c1cn(C2CC2)c2cc(N3CCNCC3)c(F)cc2c1=O | Salmonella enterica | microbial growth, well diffusion | TYPHIMURIUM | 20 µg/mL | inhibition zone | 4 mm |
| COc1ccc(-n2nc(C(=O)c3ccc(Nc4cnccn4)cc3)sc2=N)cc1 | Salmonella enterica | microbial growth, broth dilution | ATCC13076 TYPHIMURIUM | – | MIC | 50 mg/L (≈ 124 µM) |
| CCCS(=O)(=O)Oc1ccc(C=NNC(=O)CSc2nc3c(C)cccc3c(=O)n2-c2ccccc2)cc1OC | Salmonella enterica | microbial growth, broth dilution | TYPHIMURIUM | – | MIC | 49 mg/L (≈ 84.4 µM) |
| CN(C)CCNC(=O)c1ccc(-c2nc3ccc4[nH]ncc4c3c3c2CCCCC3)cc1 | BJ | cell growth or viability | – | 72 h | GI50 | 8.63 µM |
| O=C(N[C@H](CO)[C@H](O)c1ccc([N+](=O)[O-])cc1)C(Cl)Cl | Salmonella enterica | microbial growth, broth dilution | ATCC13076 TYPHIMURIUM | – | MIC | 6.25 mg/L (≈ 19.3 µM) |
| CN(C)CCNC(=O)c1ccc(-c2nc3ccc4[nH]ncc4c3c3c2CCCC3)c(F)c1 | BJ | cell growth or viability | – | 72 h | GI50 | 9.72 µM |
| COc1cccc(CNc2ccc(C(=O)O)cc2)c1 | NCI-H69 | cell growth or viability, resazurin | – | 72 h | IC50 | > 100 µM |
| CC(C)(C)c1cc(NC(=O)Nc2ccc(-c3cn4c(n3)sc3cc(OCCN5CCOCC5)ccc34)cc2)no1 | BJ | cell growth or viability | – | 72 h | GI50 | > 10 µM |
| O=C(O)c1ccc(NCc2cc(Br)ccc2O)cc1 | NCI-H69 | cell growth or viability, resazurin | – | 72 h | IC50 | > 100 µM |
